Test results: ChEMBL document CHEMBL1140586, “Design and synthesis of a functionally selective D3 agonist and its in vivo delivery via the intranasal route” (Bioorg Med Chem Lett, 2007)
The source made the active and inactive calls. The calls are words filed in the database; no cut-off is given here.

Legend:
[1] = Half life in dog at 0.3 mg/kg; assay type: ADME, organism-based, Canis lupus familiaris; design: dose 0.3 mg/kg; settings: in vivo
Outline: (§1)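 Dogs, male (n = 2) and female (n = 2). Compound freshly prepared in saline. The intravenous reference was a 10-min infusion at 3 ml/kg/h of a 0.2 mg/ml solution, giving a final dose of 0.1 mg/kg. Intranasal doses of 0.1 and 0.3 mg/kg were given as 100 µl into one nostril by spray device.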

[2] = biological target: T1, Alpha-2A adrenergic receptor (Homo sapiens, UniProt P08913); assay: Binding affinity to human alpha-2A adrenergic receptor
T1 sequence (P08913 whole entry): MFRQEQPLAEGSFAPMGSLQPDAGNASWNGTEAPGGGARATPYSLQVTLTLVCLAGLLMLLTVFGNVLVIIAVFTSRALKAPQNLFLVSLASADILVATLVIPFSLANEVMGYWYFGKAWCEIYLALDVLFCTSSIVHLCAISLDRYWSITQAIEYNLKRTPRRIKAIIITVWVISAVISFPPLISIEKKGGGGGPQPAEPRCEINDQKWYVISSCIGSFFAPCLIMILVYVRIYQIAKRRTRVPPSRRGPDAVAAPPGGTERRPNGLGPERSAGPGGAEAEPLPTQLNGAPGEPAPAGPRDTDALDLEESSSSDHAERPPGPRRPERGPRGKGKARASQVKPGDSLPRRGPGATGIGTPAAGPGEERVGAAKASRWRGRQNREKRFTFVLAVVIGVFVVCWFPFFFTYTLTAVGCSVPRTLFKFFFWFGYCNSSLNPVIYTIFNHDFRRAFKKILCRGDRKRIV

[3] = Protein binding in rat plasma; assay type: ADME, cell-free; settings: read-out: PB (converted)
[4] = Dissociation constant, pKa of the compound; assay type: physicochemical
D(3) dopamine receptor = D(3) dopamine receptor (Homo sapiens, UniProt P35462); assay: Agonist activity at human recombinant dopamine D3 receptor expressed in CHO cells assessed as inhibition of forskolin-stimulated cAMP accumulation; assay type: functional, cell-based
[5] = biological target: T2, 5-hydroxytryptamine receptor 1A (Homo sapiens) (UniProt P08908); assay: Agonist activity at human recombinant 5HT1A at 1 uM; assay type: functional
T2 sequence (whole entry): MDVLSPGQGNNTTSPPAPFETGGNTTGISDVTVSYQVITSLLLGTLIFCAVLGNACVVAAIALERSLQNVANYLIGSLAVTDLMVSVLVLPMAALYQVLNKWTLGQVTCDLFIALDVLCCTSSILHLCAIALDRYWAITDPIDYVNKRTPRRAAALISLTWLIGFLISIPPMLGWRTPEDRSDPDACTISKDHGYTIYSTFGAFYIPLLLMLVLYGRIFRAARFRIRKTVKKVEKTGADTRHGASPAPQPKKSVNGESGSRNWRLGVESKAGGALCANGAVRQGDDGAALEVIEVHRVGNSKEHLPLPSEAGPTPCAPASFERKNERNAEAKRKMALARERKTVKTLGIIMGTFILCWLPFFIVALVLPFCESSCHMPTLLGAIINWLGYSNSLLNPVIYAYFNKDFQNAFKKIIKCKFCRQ

[6] = biological target: T2, 5-hydroxytryptamine receptor 1A (Homo sapiens); assay: Binding affinity to human 5HT1A receptor at 10 uM
Outline: (§2)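 Single-concentration binding screen in the Cerep wide ligand profile panel at the human 5HT1A receptor. Read-out is percent binding activity at each test concentration.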

[7] = Stability in human hepatocytes; assay type: ADME, cell-based, Liver, Hepatocyte
Outline: (§3)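 Rat, dog and human hepatocyte incubations; read-out was the disappearance half-life of parent compound, in minutes.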

Canis familiaris [8] = assay: Toxicity in sc dog assessed as nausea upto […]; assay type: organism-based, Canis lupus familiaris; settings: in vivo
Canis familiaris [9] = assay: Toxicity in sc dog assessed as hypotensive effects upto […]; assay type: organism-based, Canis lupus familiaris; settings: in vivo
[10] = Stability in rat hepatocytes; assay type: ADME, cell-based, Liver, Hepatocyte; outline: as §3
[11] = Stability in dog hepatocytes; assay type: ADME, cell-based, Liver, Hepatocyte; outline: as §3
D(2) dopamine receptor = D(2) dopamine receptor (Homo sapiens, UniProt P14416); assay: Agonist activity at human recombinant dopamine D2 receptor expressed in rat pituitary cells assessed as inhibition of forskolin-stimulated cAMP accumulation; assay type: functional, cell-based, Pituitary gland cell
[12] = Protein binding in dog plasma; assay type: ADME, cell-free, Canis lupus familiaris; settings: read-out: PB (converted)
[13] = Apparent permeability across Caco-2 cells at 1 uM; assay type: ADME, cell-based; settings: human
[14] = biological target: T3, 5-hydroxytryptamine receptor 1A (Homo sapiens, UniProt P08908); assay: Antagonist activity at human recombinant 5HT1A receptor; assay type: functional
T3 sequence (P08908 whole entry): T2 sequence (whole entry)

[15] = Tmax in rat at 2 mg/kg administered by intranasal route; assay type: ADME, organism-based; design: dose 2 mg/kg; settings: in vivo, inhaled or intranasal
Outline: (§4)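 Rat study: compound freshly prepared in saline. An intravenous reference dose of 1 mg/kg was given as a bolus. Intranasal doses of 0.5 and 2 mg/kg were given as 20 µl into one nostril by pipette.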

[16] = Solubility of the compound; assay type: physicochemical
Canis familiaris [17] = assay: Effect on male erectile dysfunction in sc dosed dog; assay type: functional, Canis lupus familiaris
Outline: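 Animal models of male erectile dysfunction, with multiple subcutaneous dosing; ED50 expressed as free drug concentration.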

[18] = biological target: Voltage-gated inwardly rectifying potassium channel KCNH2 (Homo sapiens, UniProt Q12809); assay: Displacement of dofetilide from hERG
Histamine H1 receptor = Histamine H1 receptor (Homo sapiens, UniProt P35367); assay: Binding affinity to human histamine H1 receptor
[19] = biological target: T4, Muscarinic acetylcholine receptor M1 (Homo sapiens, UniProt P11229); assay: Binding affinity to human muscarinic M1 receptor
T4 sequence (P11229 whole entry): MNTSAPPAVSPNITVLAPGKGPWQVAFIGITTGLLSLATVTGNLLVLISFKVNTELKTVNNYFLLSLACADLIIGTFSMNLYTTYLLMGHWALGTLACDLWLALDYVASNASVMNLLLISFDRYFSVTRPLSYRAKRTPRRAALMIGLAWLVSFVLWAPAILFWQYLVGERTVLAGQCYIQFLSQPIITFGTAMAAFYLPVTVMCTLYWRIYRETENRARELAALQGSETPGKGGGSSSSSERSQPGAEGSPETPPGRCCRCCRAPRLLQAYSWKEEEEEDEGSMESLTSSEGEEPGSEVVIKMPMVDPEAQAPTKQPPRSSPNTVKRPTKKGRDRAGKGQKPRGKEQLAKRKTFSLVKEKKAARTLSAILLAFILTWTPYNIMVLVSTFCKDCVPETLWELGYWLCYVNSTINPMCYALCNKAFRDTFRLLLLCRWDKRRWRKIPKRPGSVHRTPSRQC

[20] = Half life in rat at 2 mg/kg administered by intranasal route; assay type: ADME, organism-based; design: dose 2 mg/kg; settings: in vivo, inhaled or intranasal; outline: as §4
[21] = Protein binding in human plasma; assay type: ADME, cell-free; settings: read-out: PB (converted)
[22] = Distribution coefficient, log D at pH 7.4; assay type: physicochemical; settings: octanol/water
[23] = biological target: 5-hydroxytryptamine receptor 2A (Rattus norvegicus, UniProt P14842); assay: Binding affinity to rat 5HT2A receptor
[24] = Intranasal bioavailability in rat at 2 mg/kg; assay type: ADME, organism-based; settings: in vivo, inhaled or intranasal; outline: as §4
D(1A) dopamine receptor = D(1A) dopamine receptor (Homo sapiens, UniProt P21728); assay: Binding affinity to dopamine D1 receptor
Outline: (§5)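 Broad commercial ligand-binding panel profiling, including dopamine D1 and D5 receptors; reported as IC50.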

[25] = biological target: T5, Alpha-1A adrenergic receptor (Rattus norvegicus, UniProt P43140); assay: Binding affinity to rat alpha-1A adrenergic receptor
T5 sequence (P43140 whole entry): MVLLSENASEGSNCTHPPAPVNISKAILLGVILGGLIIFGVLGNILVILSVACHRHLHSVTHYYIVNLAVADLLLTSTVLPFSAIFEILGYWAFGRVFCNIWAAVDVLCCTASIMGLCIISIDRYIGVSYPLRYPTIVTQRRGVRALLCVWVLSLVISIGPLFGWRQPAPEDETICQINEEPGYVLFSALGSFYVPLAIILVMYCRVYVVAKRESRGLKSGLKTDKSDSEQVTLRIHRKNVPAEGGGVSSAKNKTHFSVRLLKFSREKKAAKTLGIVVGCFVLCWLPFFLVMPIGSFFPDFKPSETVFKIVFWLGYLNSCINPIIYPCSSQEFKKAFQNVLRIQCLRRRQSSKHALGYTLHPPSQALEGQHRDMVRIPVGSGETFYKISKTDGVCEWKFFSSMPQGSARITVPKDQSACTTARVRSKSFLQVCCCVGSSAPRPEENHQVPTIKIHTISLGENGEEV

[26] = Tmax in dog at 0.3 mg/kg; assay type: ADME, organism-based, Canis lupus familiaris; design: dose 0.3 mg/kg; settings: in vivo; outline: as §1
D(1B) dopamine receptor = D(1B) dopamine receptor (Homo sapiens, UniProt P21918); assay: Binding affinity to dopamine D5 receptor; outline: as §5
Canis familiaris [27] = assay: Toxicity in sc dog assessed as emesis upto […]; assay type: organism-based, Canis lupus familiaris; settings: in vivo
[28] = biological target: T2, 5-hydroxytryptamine receptor 1A (Homo sapiens); assay: Binding affinity to human 5HT1A receptor at 100 nM; outline: as §2
[29] = Intranasal bioavailability in dog at 0.3 mg/kg; assay type: ADME, organism-based, Canis lupus familiaris; settings: in vivo, inhaled or intranasal; outline: as §1

Sequence of D(3) dopamine receptor (P35462 whole entry): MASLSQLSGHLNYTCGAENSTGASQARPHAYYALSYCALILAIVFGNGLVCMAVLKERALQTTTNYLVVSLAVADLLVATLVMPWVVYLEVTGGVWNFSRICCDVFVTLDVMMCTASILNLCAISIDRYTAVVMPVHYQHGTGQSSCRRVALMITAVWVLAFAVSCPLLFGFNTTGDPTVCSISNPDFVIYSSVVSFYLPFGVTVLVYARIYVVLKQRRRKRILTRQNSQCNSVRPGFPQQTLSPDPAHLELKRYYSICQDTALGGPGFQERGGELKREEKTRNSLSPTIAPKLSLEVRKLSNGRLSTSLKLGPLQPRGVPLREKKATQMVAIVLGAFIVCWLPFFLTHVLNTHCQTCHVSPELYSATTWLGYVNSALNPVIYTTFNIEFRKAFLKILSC
Sequence of D(1B) dopamine receptor (P21918 whole entry): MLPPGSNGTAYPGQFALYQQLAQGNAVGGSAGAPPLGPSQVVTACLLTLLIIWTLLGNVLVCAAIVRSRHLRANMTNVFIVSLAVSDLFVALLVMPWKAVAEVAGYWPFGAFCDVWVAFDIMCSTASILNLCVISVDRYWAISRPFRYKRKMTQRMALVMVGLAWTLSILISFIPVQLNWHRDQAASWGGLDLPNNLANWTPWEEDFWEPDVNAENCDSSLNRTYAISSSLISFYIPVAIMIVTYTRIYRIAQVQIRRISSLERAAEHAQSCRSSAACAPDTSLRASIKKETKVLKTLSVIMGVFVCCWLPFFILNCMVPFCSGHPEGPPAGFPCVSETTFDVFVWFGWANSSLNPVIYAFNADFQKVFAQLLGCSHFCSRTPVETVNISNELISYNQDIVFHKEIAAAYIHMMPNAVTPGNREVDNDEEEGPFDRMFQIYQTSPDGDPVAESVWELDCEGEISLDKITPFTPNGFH
Sequence of Voltage-gated inwardly rectifying potassium channel KCNH2 (Q12809 whole entry): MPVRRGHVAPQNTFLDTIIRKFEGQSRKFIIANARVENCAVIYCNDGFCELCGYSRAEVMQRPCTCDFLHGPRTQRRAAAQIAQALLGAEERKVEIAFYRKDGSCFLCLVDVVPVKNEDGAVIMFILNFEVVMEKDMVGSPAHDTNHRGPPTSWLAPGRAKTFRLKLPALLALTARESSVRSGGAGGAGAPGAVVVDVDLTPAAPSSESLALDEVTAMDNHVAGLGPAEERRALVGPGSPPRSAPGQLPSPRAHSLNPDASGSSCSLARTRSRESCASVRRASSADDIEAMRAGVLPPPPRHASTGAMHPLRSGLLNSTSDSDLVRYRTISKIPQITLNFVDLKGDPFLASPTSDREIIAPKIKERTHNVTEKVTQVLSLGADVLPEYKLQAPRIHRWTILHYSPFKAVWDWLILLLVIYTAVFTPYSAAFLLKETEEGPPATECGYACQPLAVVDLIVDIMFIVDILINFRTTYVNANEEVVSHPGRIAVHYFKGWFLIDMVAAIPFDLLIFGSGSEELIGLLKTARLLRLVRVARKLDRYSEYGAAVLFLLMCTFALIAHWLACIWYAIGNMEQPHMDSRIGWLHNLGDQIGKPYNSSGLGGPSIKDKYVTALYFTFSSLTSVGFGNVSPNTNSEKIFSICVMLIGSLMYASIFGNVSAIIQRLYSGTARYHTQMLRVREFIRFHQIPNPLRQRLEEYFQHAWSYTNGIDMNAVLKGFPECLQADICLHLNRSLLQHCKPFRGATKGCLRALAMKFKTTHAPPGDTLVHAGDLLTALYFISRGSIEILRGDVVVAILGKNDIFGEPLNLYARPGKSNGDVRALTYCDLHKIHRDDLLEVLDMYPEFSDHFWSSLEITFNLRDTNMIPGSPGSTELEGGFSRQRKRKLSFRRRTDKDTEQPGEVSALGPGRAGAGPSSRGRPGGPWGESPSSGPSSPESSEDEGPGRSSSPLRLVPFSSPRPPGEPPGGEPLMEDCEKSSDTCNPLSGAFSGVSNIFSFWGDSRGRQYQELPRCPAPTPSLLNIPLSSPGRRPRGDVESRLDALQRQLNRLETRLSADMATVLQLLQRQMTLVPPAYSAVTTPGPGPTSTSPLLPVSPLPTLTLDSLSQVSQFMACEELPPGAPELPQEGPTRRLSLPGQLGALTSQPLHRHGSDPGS
Sequence of D(1A) dopamine receptor (P21728 whole entry): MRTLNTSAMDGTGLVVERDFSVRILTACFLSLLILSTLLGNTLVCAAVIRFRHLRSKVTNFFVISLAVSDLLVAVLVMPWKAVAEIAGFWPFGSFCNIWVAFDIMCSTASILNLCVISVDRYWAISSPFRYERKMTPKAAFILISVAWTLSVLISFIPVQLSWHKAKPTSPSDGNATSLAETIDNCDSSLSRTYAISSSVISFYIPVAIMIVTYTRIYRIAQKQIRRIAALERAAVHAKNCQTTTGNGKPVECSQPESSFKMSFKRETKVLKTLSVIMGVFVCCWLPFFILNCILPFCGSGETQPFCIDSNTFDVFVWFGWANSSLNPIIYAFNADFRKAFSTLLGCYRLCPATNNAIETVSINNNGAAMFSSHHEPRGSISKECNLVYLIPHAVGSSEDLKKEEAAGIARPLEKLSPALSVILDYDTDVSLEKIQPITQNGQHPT
Sequence of D(2) dopamine receptor (P14416 whole entry): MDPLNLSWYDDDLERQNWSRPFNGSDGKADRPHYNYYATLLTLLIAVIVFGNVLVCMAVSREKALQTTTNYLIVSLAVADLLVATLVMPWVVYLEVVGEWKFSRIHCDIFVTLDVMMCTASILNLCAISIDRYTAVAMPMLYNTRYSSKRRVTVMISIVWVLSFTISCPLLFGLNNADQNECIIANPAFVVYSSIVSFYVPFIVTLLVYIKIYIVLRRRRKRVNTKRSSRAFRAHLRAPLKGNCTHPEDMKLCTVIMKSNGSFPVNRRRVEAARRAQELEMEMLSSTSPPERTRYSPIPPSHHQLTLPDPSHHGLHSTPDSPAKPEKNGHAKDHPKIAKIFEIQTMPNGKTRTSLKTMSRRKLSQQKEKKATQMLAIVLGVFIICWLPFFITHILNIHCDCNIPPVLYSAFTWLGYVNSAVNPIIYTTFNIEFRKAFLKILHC
Sequence of Histamine H1 receptor (P35367 whole entry): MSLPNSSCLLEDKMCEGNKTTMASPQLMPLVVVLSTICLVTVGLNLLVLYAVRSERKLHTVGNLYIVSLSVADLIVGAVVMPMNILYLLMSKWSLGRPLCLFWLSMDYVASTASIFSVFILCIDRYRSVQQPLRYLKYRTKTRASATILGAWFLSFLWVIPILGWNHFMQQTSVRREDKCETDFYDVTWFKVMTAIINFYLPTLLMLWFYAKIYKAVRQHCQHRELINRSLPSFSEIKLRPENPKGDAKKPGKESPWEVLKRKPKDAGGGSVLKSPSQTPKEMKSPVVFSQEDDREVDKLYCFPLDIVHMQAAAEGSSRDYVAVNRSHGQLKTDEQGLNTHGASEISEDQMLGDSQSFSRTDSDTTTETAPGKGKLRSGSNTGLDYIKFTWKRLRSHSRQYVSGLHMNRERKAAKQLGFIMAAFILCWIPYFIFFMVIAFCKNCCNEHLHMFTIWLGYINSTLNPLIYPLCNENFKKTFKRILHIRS
Sequence of 5-hydroxytryptamine receptor 2A (P14842 whole entry): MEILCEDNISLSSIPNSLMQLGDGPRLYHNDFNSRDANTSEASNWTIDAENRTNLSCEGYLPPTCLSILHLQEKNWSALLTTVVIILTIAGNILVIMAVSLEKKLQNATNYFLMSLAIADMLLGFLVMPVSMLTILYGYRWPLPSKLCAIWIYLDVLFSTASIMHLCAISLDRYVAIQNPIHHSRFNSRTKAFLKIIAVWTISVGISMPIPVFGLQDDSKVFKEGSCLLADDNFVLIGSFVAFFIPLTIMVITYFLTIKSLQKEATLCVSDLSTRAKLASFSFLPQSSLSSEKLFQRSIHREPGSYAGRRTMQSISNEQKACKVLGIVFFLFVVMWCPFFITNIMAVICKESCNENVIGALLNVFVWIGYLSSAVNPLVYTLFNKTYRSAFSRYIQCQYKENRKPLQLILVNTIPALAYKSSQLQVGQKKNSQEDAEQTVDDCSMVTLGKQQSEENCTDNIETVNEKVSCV

## CCCN1CCO[C@H](c2cccc(O)c2)C1
[1]
  half-life: 96 min
[2]
  Ki: > 1000 nM
[3]
  fraction unbound: 0.59
[4]
  pKa: 7.4
D(3) dopamine receptor
  EC50: 8 nM
  Emax: > 90%
[5]
  Activity: inactive
[6]
  Activity: 95%
[7]
  half-life: 61 min
Canis familiaris [8]
  Activity: Non-toxic
Canis familiaris [9]
  Activity: Non-toxic
[10]
  half-life: 28 min
[11]
  half-life: 18 min
D(2) dopamine receptor
  EC50: > 10000 nM
[12]
  fraction unbound: 0.24
[13]
  Papp at 1 µM: 38 ×10⁻⁶ cm/s
[14]
  IC50: > 20000 nM
[15]
  Tmax: 5 min
[16]
  solubility: > 1000 mg/mL
Canis familiaris [17]
  ED50: 0.2 nM
[18]
  Ki: > 4000 nM
Histamine H1 receptor
  Ki: > 2000 nM
[19]
  Ki: > 1000 nM
[20]
  half-life: 18 min
[21]
  fraction unbound: 0.35
[22]
  logD: 1
[23]
  Ki: 970 nM
[24]
  bioavailability: 20%
D(1A) dopamine receptor
  IC50: > 10000 nM
[25]
  Ki: > 1000 nM
[26]
  Tmax: 5 min
D(1B) dopamine receptor
  IC50: > 10000 nM
Canis familiaris [27]
  Activity: Non-toxic
[28]
  Activity: 16%
[29]
  bioavailability: 33%
